Active and inactive are the calls of the source. The rule behind the calls is not given here.
Columns and labels:
Jurkat [1] = assay: Cell cycle arrest in UV-A irradiated human Jurkat cells assessed as accumulation at G1 phase at 5 uM after 24 hrs by propidium iodide based flow cytometry (reference value: 64.4 %); type: functional
How it was run: (§1)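 Exponentially growing Jurkat cells (5×10^5) irradiated with UV-A (365 nm lamp, 2.5 J/cm²) in presence of compound. After 24 h: fixed in ice-cold 70% ethanol, lysed with RNAse A, stained with PI (10 µg/ml), analysed by flow cytometry. Phases calculated on living cells; subG1 is hypodiploid DNA peak.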

MCF7 [2] = assay: Phototoxicity in 2.5 J/cm'2 UV-A irradiated human MCF7 cells assessed as cell viability after 72 hrs by MTT assay in presence of radical scavenger GSH; type: functional, cell-based
How it was run: (§2)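 MCF-7 cells given compound plus scavenger in HBSS, 30 min at 37 °C, then UV-A (2.5 J/cm², 365 nm lamp). Medium replaced; viability by MTT after 72 h. Means ± SEM of at least three independent experiments.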

MCF7 [3] = assay: Phototoxicity in 2.5 J/cm'2 UV-A irradiated human MCF7 cells assessed as cell viability after 72 hrs by MTT assay in presence of radical scavenger mannitol; type: functional, cell-based; how it was run: as §2
[4] = Drug uptake in cytoplasm of human NCTC-2544 cells at 10 uM after 2 hrs by fluorescence microphotography; type: ADME, cell-based; settings: nctc-2544, 2 h
How it was run: (§3)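 NCTC-2544 cells attached in Petri dishes, given compound at 10 μM for 2 h, washed with HBSS. Then 30 min with Rhodamine 123 (mitochondria), LysoTracker RED, CellMask Orange (plasma membrane) or ER-Tracker. Blue compound fluorescence overlaid on probe images by video-confocal microscopy.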

[5] = Phototoxicity in 2.5 J/cm'2 UV-A irradiated human NCTC-2544 cells after 72 hrs by MTT assay; type: functional, cell-based; settings: NCTC-2544, light or radiation study
How it was run: (§4)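 HL-60 and Jurkat (8×10³/well, RPMI-1640) and MCF-7, LoVo, NCTC-2544 (5×10³/well; DMEM or Ham's F12) preincubated 18 h at 37 °C, 5% CO₂. Compound in DMSO diluted in HBSS pH 7.2, 30 min at 37 °C, then UV-A at 2.5 or 3.75 J/cm². Medium replaced, 72 h incubation, MTT read-out. IC50 as mean ± SEM of three experiments.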

Jurkat [6] = assay: Induction of apoptosis in 3.75 J/cm'2 UV-A irradiated human Jurkat cells assessed as early apoptotic cells at 10 uM after 24 hrs by Annexin-V-FITC and propidium iodide based flow cytometry (reference value: 1.9 %); type: functional
[7] = Phototoxicity in 3.75 J/cm'2 UV-A irradiated human NCTC-2544 cells after 72 hrs by MTT assay; type: functional, cell-based; settings: NCTC-2544, light or radiation study
How it was run: (§5)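 Seeded at 5 × 10³ cells/well with 10% FBS: MCF-7 and NCTC-2544 in DMEM, LoVo in Ham's F12. Pre-incubated 18 h at 37 °C, 5% CO2. Compound (DMSO stock diluted in HBSS pH 7.2) was applied for 30 min at 37 °C, then UV-A irradiation (mainly 365 nm, 4.0 mW/cm²). Medium was restored for 72 h before MTT. IC50 is the mean ± SEM of three experiences.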

Jurkat [8] = assay: Induction of apoptosis in 3.75 J/cm'2 UV-A irradiated human Jurkat cells assessed as necrotic cells at 10 uM after 24 hrs by Annexin-V-FITC and propidium iodide based flow cytometry (reference value: 4.2 %); type: functional
Nucleic Acid [9] = assay: Binding affinity to salmon testes DNA at drug/DNA ratio of 0.02 by linear dichroism analysis; type: nucleic-acid assay; settings: Salmonidae
How it was run: (§6)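 Flow linear dichroism in 10 mM phosphate buffer pH 7.2. Samples oriented in a rotating cylindrical cuvette (0.14 cm path, 800 rpm) at several drug/DNA ratios.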

Jurkat [10] = assay: Induction of apoptosis in UV-A irradiated human Jurkat cells assessed as increase in number of damaged lysosomes at 5 to 10 uM by acridine orange-based flow cytometry; type: functional, cell-based
How it was run: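 Lysosomal stability in Jurkat cells 6, 12 and 24 h after UV-A (2.5 J/cm²) with compound. Cells resuspended in RPMI-1640 with 1 µM acridine orange; flow cytometry, excitation 488 nm, emission in FL3. Mean ± SEM of three experiments.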

Jurkat [11] = assay: Cell cycle arrest in UV-A irradiated human Jurkat cells assessed as accumulation at S phase at 5 uM after 24 hrs by propidium iodide based flow cytometry (reference value: 25.3 %); type: functional; how it was run: as §1
Jurkat [12] = assay: Induction of apoptosis in UV-A irradiated human Jurkat cells assessed as loss of mitochondrial membrane potential after 6 hrs by cytofluorimetric analysis; type: functional, cell-based
How it was run: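 Jurkat cells 6, 12 and 24 h after UV-A (2.5 J/cm²) with compound, resuspended in HBSS with JC-1 (1 μg/ml). Green (FL1) and orange (FL2) fluorescence collected by flow cytometry, ≥10000 events; cells with monomeric JC-1 counted as collapsed potential. Mean ± SEM of three experiments.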

Jurkat [13] = assay: Phototoxicity in 2.5 J/cm'2 UV-A irradiated human Jurkat cells after 72 hrs by MTT assay; type: functional, cell-based; settings: light or radiation study; how it was run: as §4
MCF7 [14] = assay: Phototoxicity in 3.75 J/cm'2 UV-A irradiated human MCF7 cells after 72 hrs by MTT assay; type: functional, cell-based; settings: MCF7, light or radiation study; how it was run: as §5
MCF7 [15] = assay: Phototoxicity in 2.5 J/cm'2 UV-A irradiated human MCF7 cells assessed as cell viability after 72 hrs by MTT assay in presence of radical scavenger NaN3; type: functional, cell-based; how it was run: as §2
Jurkat [16] = assay: Induction of lipid peroxidation in 3.75 J/cm'2 UV-A irradiated human Jurkat cells assessed as increase in TBARS formation after 24 hrs by thiobarbituric acid assay; type: functional, cell-based
How it was run: (§7)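 Lipid peroxidation measured as MDA–thiobarbituric acid adducts, with BHT added to samples; calibrated to a 1,1,3,3-tetraethoxypropane standard curve; protein by Peterson method.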

Jurkat [17] = assay: Cell cycle arrest in UV-A irradiated human Jurkat cells assessed as accumulation at Sub G1 phase at 5 uM after 24 hrs by propidium iodide based flow cytometry (reference value: 0.1 %); type: functional; how it was run: as §1
Jurkat [18] = assay: Induction of lipid peroxidation in 2.5 J/cm'2 UV-A irradiated human Jurkat cells assessed as increase in TBARS formation after 24 hrs by thiobarbituric acid assay; type: functional, cell-based; how it was run: as §7
Nucleic Acid [19] = assay: Binding affinity to salmon testes DNA at drug/DNA ratio of 0.01 by linear dichroism analysis; type: nucleic-acid assay; settings: Salmonidae; how it was run: as §6
[20] = Drug uptake in lysosome of human NCTC-2544 cells at 10 uM after 2 hrs by fluorescence microphotography; type: ADME, cell-based; settings: nctc-2544, 2 h; how it was run: as §3
Jurkat [21] = assay: Cell cycle arrest in UV-A irradiated human Jurkat cells assessed as accumulation at Sub G1 phase at 10 uM after 24 hrs by propidium iodide based flow cytometry (reference value: 0.1 %); type: functional; how it was run: as §1
MCF7 [22] = assay: Phototoxicity in 2.5 J/cm'2 UV-A irradiated human MCF7 cells assessed as cell viability after 72 hrs by MTT assay in presence of radical scavenger BHA; type: functional, cell-based; how it was run: as §2
Jurkat [23] = assay: Cell cycle arrest in UV-A irradiated human Jurkat cells assessed as accumulation at G1 phase at 10 uM after 24 hrs by propidium iodide based flow cytometry (reference value: 64.4 %); type: functional; how it was run: as §1
Nucleic Acid [24] = assay: Induction of photo-induced Escherichia coli pBR322 DNA damage at drug:DNA ratio of 3:1 by agarose gel electrophoresis in presence of endonuclease III

CCOC(=O)c1c2c(c(C)n1C)-c1c(cc(S(=O)(=O)c3ccccc3)c(=O)n1C)CC2
Activity (Jurkat [1]): 48.9%
Activity (MCF7 [2]): inactive
Activity (MCF7 [3]): inactive
Drug uptake [4]: Active
IC50 [5]: 2400 nM
Activity (Jurkat [6]): 23.9%
IC50 [7]: 1300 nM
Activity (Jurkat [8]): 8.6%
Activity (Nucleic Acid [9]): inactive
Activity (Jurkat [10]): Active
Activity (Jurkat [11]): 46.9%
Activity (Jurkat [12]): Active
IC50 (Jurkat [13]): 1200 nM
IC50 (MCF7 [14]): 1300 nM
Activity (MCF7 [15]): inactive
Activity (Jurkat [16]): Dose-dependent effect
Activity (Jurkat [17]): 10.5%
Activity (Jurkat [18]): Dose-dependent effect
Activity (Nucleic Acid [19]): inactive
Drug uptake [20]: Active
Activity (Jurkat [21]): 43%
Activity (MCF7 [22]): inactive
Activity (Jurkat [23]): 39.1%
Activity (Nucleic Acid [24]): Active

— ChEMBL document CHEMBL2176901, “Pyrrolo[3,4-h]quinolinones a new class of photochemotherapeutic agents” (Bioorg Med Chem, 2011)
